Our source for the IC50, Activity and inhibition values is ChEMBL document CHEMBL1777721, “Phenolic compounds with NF-κB inhibitory effects from the fungus Phellinus baumii” (Bioorg Med Chem Lett, 2011).

Experiment [1] in a line: Inhibition of basal NF-kappaB-dependent reporter gene transcription in androgen-insensitive human PC3 cells. (In general: Reporter assays use an easily measured gene product as a stand-in for the process of interest.)
In experiment [2] the test system is LNCaP. The experiment is described as follows: Inhibition of LPS-induced NF-kappaB-dependent reporter gene transcription in androgen-sensitive human LNCap cells. The format is cell-based. To be noted: for inhibition: dose or concentration not given here. A digest of the protocol: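 Luciferase NF-κB reporter assay in androgen-sensitive LNCaP prostate cancer cells. Cells were pretreated with the test compound, then stimulated with LPS to activate NF-κB. Reporter activity was read at three concentrations and expressed as percent reduction of the LPS-induced signal.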

Where [3] appears, read: Homo sapiens, PC-3, read-out: IC50.

As usually defined, the IC50 is the midpoint of a concentration-inhibition curve. Usually inhibition stands for the percentage by which the read-out fell short of the control. Read a high inhibition as a response far below the control.

For `O=C(O)CC1Oc2cc(/C=C/c3ccc(O)c(O)c3)oc(=O)c2-c2cc(O)c(O)cc21` (stereo not given) [PHELLIBAUMIN B], the IC50 in experiment [1] (setting [3]) was determined as 41.4 µM. Turning to `COc1cc2c(c(O)c1Cc1ccccc1O)C(=O)C[C@H](c1ccc(O)cc1)O2`, the IC50 in experiment [1] (setting [3]) was determined as 36.4 µM. Further, in experiment [2], the Activity result is “Dose-dependent effect” and the inhibition was 35%.

In the case of `COc1cc(O)c2c(c1Cc1ccccc1O)O[C@@H](c1ccc(O)cc1)CC2=O` [METHYLPHELLIGRIN B], the IC50 in experiment [1] (setting [3]) was 22.5 µM. Further, in experiment [2], the Activity entry is “Dose-dependent effect” and the inhibition turned out to be 62.5%. With `O=c1oc2cc(-c3c(-c4ccc(O)c(O)c4)oc4cc(/C=C/c5ccc(O)c(O)c5)oc(=O)c34)oc(=O)c2c2cc(O)c(O)cc12` [PHELLIGRIDIN H], in experiment [1] (setting [3]), the IC50 stood at 84.9 µM.

`O=C(O)/C(=C\c1ccc(O)c(O)c1)c1c(O)cc(/C=C/c2ccc(O)c(O)c2)oc1=O` [PHELLIBAUMIN D]: in experiment [1] (setting [3]), the IC50 stood at 74.6 µM.

For the molecule `O=c1oc(/C=C/c2ccc(O)c(O)c2)cc(O)c1/C(=C/c1ccc(O)c(O)c1)c1cc2oc(=O)c3cc(O)c(O)cc3c2c(=O)o1` [PHELLIBAUMIN C], in experiment [1] (setting [3]), the IC50 came out at 62.3 µM.

`CCOC(=O)/C(=C\c1ccc(O)c(O)c1)c1c(O)cc(/C=C/c2ccc(O)c(O)c2)oc1=O` [PHELLIBAUMIN E]: the IC50 in experiment [1] (setting [3]) was found to be 52.9 µM.

On to `COc1cc(O)c2c(c1Cc1ccccc1O)O[C@H](c1ccc(O)cc1)CC2=O`, for which the 50% inhibitory concentration (IC50) in experiment [1] (setting [3]) is 22.5 µM. Turning to `CC(=O)/C(=C\c1ccc(O)c(O)c1)c1c(O)cc(/C=C/c2ccc(O)c(O)c2)oc1=O` [INTERFUNGIN B], the IC50 in experiment [1] (setting [3]) stood at 71.2 µM. With `COc1cc2c(c(O)c1Cc1ccccc1O)C(=O)C[C@@H](c1ccc(O)cc1)O2`, the concentration for half-maximal inhibition (IC50) in experiment [1] (setting [3]) is 36.4 µM. In the case of `O=c1oc2cc(O)c1-c1cc(O)c(O)cc1/C=C/c1cc3c(c(=O)o1)[C@H](c1cc(O)c(c(=O)o1)-c1cc(O)c(O)cc1/C=C/c1cc4c(c(=O)o1)[C@H]2[C@@H](c1ccc(O)c(O)c1)O4)[C@@H](c1ccc(O)c(O)c1)O3` [PHELLIGRIDIMER A], the IC50 result in experiment [1] (pc-3) is recorded as “Not Active”. As to `O=C1C[C@@H](c2ccc(O)cc2)Oc2cc(O)c(Cc3ccccc3O)c(O)c21`, the IC50 in experiment [1] (setting [3]) worked out at 54.5 µM.

As to `O=c1oc(/C=C/c2ccc(O)c(O)c2)cc2oc3cc(O)c(O)cc3c12` [PHELLIBAUMIN A], the IC50 in experiment [1] (setting [3]) is 53 µM.

Regarding `O=C1C[C@H](c2ccc(O)cc2)Oc2cc(O)c(Cc3ccccc3O)c(O)c21` [PHELLIGRIN A], the IC50 in experiment [1] (setting [3]) stood at 54.5 µM. For the same molecule, in experiment [2], the Activity entry is “Dose-dependent effect” and the inhibition was 18.4%.
